# SIRT5 block – inhibitors of human sirtuin-5 desuccinylase | Purified SirT5, succinyl-peptide AMC, trypsin-coupled fluorescence | 330,000 tested, 1.1% active | inhibition, % at 15 µM | AID 652115 | Q9NXA8; in the data active means inhibition above about 15%
# rRNA inh HTS – selective bacterial rRNA inhibition in E. coli; GFP signal change (wild-type ribosome), % (concentration not given with the values); AID 720706; E. coli WT GFP vs humanized-ribosome RFP mutants, fluorescence, 24 h; stronger effect = lower value; DMSO median 0, no signal -100; 350,000 tested, 1.6% active;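 active means significant combined selectivity score with lowered wild-type GFP, culture density cut under 30%, mutant RFP and density less affected; inactive means any of these conditions unmet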
# S100A4 MyoIIA – S100A4-myosin IIA interaction inhibition; P26447; S100A4/TAMRA-MyoIIA peptide fluorescence polarization; inhibition, % at 10.7 µM; 360,000 tested, 0.14% active; AID 652163;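 active means mean inhibition of at least 70% across replicates, with every replicate also reaching that level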
#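 assay system = human S100A4 monomer with TAMRA-labelled myosin IIA peptide | also added = labelled myosin peptide probe, 5 nM | incubation = 5 min between mix addition and reading | control set = DMSO and TFP controls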
# F508del corr – correctors of CFTR F508del function in bronchial epithelial cells. CFBE cells, YFP halide quenching; stimulated with forskolin plus potentiator P3; % fluorescence drop versus neutral controls. activity (quench increase), % at 7.58 µM. 350,000 tested, 0.36% active. AID 720511;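 active means mean added fluorescence quench of at least 8% versus neutral control, with both replicates also reaching 8%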;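 further: cells transiently co-express mutant CFTR-F508del with the halide-sensitive YFP; corrector assay measuring rescue of mutant channel to the surface after 24 h compound exposure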
# ERAP1 HTS inh – inhibitors of human ERAP1 aminopeptidase | recombinant ERAP1, Leu-AMC fluorescence, 60 min | 340,000 tested, 0.15% active | Q9NZ08 | inhibition, % at 10.7 µM;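 active means mean replicate inhibition of at least 30%, or all replicates individually reaching that 30% level; inactive means mean below 30% and not every replicate reaching it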;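 further: 0% = neutral control wells and 100% = L-leucinethiol positive control wells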
# Target sequence (Q9NZ08 whole entry, looked up): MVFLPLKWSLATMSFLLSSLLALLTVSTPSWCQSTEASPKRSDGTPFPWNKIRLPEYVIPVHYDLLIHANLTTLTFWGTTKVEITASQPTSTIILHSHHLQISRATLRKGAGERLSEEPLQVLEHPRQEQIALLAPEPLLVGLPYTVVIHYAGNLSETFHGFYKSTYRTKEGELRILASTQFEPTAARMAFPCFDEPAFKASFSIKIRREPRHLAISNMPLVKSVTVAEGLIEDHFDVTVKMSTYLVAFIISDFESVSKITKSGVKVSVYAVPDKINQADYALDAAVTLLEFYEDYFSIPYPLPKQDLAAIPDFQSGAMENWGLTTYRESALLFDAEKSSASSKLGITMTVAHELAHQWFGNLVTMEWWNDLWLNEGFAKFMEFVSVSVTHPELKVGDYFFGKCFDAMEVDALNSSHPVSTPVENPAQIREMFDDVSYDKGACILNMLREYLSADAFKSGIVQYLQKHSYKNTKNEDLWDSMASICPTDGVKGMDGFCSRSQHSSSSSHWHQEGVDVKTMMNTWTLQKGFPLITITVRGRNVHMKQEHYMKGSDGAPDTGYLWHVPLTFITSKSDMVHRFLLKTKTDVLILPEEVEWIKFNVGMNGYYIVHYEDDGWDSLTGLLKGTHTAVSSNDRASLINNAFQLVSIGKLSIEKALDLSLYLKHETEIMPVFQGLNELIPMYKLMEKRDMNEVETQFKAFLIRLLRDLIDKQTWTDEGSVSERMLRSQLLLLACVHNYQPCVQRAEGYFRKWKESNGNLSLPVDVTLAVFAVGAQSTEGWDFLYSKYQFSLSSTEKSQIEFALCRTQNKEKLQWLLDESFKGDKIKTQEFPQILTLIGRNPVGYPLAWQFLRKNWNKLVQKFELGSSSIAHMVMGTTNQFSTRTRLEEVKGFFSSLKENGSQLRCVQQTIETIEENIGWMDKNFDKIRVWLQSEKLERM
# Starred values were filed as active, the others as inactive; / = no result given. An excerpt weighted towards active compounds, which were near 3.1% of everything screened.
SMILES,SIRT5 block,rRNA inh HTS,S100A4 MyoIIA,F508del corr,ERAP1 HTS inh
CC(C)[C@@H]1C(=O)N[C@@H](c2ccc3c(c2)OCO3)C/C=C/C[C@H](C)Oc2ccccc2C(=O)N1C,/,-3,/,/,/
C[C@H]1CN([C@@H](C)CO)C(=O)Cc2cc(NS(=O)(=O)c3cn(C)cn3)ccc2O[C@@H]1CN(C)Cc1ccncc1,/,4,-8,-3,-10
CCOc1ccc(C(=O)NCC(=O)OCC(=O)Nc2cccc(S(=O)(=O)N3CCCC3)c2)cc1,-4,-6,-6,1,0
COc1ccc(S(=O)(=O)N[C@H]2CC[C@@H](CC(=O)NCCc3ccccc3)O[C@@H]2CO)cc1,-2,4,4,-5,-8
C/C(=N\NC(N)=O)c1ccc(-n2ccnc2)cc1,22*,-16*,3,2,0
C[C@@H]1CN([C@H](C)CO)S(=O)(=O)c2ccc(C3=CCCCC3)cc2O[C@H]1CN(C)C(=O)Cc1ccccc1,15*,-14,-46,-2,0
C[C@@H]1CN([C@@H](C)CO)S(=O)(=O)c2ccc(C#Cc3ccc(F)cc3)cc2O[C@H]1CN(C)C(=O)NC1CCCCC1,19*,2,-2,5,2
CCCNC(=O)Nc1ccc2c(c1)C(=O)N(C)C[C@@H](OC)[C@@H](C)CN[C@@H](C)CO2,2,3,111*,2,-4
COc1ccc(-n2c3c(cc(C(=O)NCC(=O)c4ccccc4)c2=O)C(=O)CC(C)(C)C3)cc1,-2,6,7,-3,2
CCOC(=O)c1nc(C)sc1-c1ccnn1S(=O)(=O)c1ccc(Cl)cc1Cl,2,-29*,0,0,1
Cc1ccc(Nc2nc(-c3sc(N)nc3C)cs2)cc1,-1,-2,-10,1,3
CC1=C(C#N)c2nc(N)c(C#N)c(C)c2/C1=C\c1ccc(-c2ccccc2C(=O)O)o1,25*,11,-3,1,16
COc1ccc([Si](C)(C)[C@@H]2[C@@H](CCO)O[C@]3(C(=O)N(Cc4cccc(NC(C)=O)c4)c4ccccc43)[C@H]2C)cc1,21*,/,30,1,-2
O=C(NCCc1c[nH]c2ccccc12)C(=O)NCC1OCCCN1S(=O)(=O)c1ccc(F)cc1 (stereo unspecified),-3,-18*,0,/,3
C[C@H](CO)N1C[C@H](C)[C@H](CN(C)C(=O)CN2CCOCC2)Oc2ncc(C#CCN(C)C)cc2C1=O,0,0,5,/,4
COC(=O)C1=CN(c2ccc(OC)cc2OC)C(N)=C(C#N)C1c1ccc(OC)cc1 (stereo unspecified),3,-26*,35,-4,/
COc1ccc(CNc2ncnc3cc(OC)c(OC)cc23)cc1OC,0,-17*,3,-1,-1
Cc1ccccc1-c1ccc2c(c1)O[C@@H](CN(C)C(=O)c1ccccn1)[C@@H](C)CN([C@@H](C)CO)S2(=O)=O,-2,-2,-3,1,-3
Cc1ccc(COc2ccc(/C=N/O)cc2)cc1,-4,-16*,1,/,-1
COc1ccc(-c2c[n+](CC(=O)c3ccccc3)c3n2CCCCC3)cc1,-2,-49*,3,2,5
CN1c2ccc(-c3cccc(F)c3)cc2[C@@H]2[C@@H](CCN2C(=O)C2CCC2)[C@@H]1CO,-12,-44,-4,0,-10
CC(C)CC1(C2CCCC2)NC(=O)NC1=O (stereo unspecified),1,10,7,-2,-4
O=C(COc1ccccc1)N/N=C/c1ccc2c(c1)OCO2,21*,18,-3,-4,2
COc1ccc(C2=NS(=O)(=O)N(C)C(C(=O)N(C)Cc3ccccc3)=C2)cc1OC,1,-20*,-2,1,-2
